Assay results published in ChEMBL document CHEMBL4513216, “Probing the Open Global Health Chemical Diversity Library for Multistage-Active Starting Points for Next-Generation Antimalarials” (ACS Infect Dis, 2020).

Assay: Toxicity liver stage against HepG2, at 10uM
Assay type: cell-based
Parameters: test concentration 10 uM, cell line HepG2-A16-CD81EGFP
Settings: human, HepG2-A16-CD81EGFP cells; read-out: INHIBITION
In short: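 Uninfected HepG2-A16-CD81EGFP cells, 3 × 10^3 per well, 1536-well, plated on prespotted compound at 10 μM final, parasite-free screening media added to match infected plates; puromycin 10 μM positive, DMSO 0.5% negative; run in parallel with 48 h PbLuc assay at 37 °C, 5% CO2; viability by CellTiter-Glo luminescence, normalized to controls.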

SMILES	cytotoxicity at 10 µM [%]
Cc1ncc(C(=O)N2CCCN(Cc3ccccc3F)CC2)c(O)n1	0.903
CCOc1ncnc2c1CCN(C(=O)CN(C)C)CC2	-5.12
O=C(O)c1ccnc(SCC(F)(F)F)c1	-17.6
CC(NC(=O)NC1CCN(CC2CCCC2)CC1)c1nccs1 (stereo not drawn)	3.2
CCOC(=O)CSc1nnc([C@@H](N)C(C)C)o1	0.979
Cc1nc(CN(Cc2ccccc2F)C2CCC2)no1	6.95
CCN1CCN(C2CCN(Cc3noc(C4CC4)n3)CC2)C1=O	-8.69
CN(CC(=O)Nc1nncs1)CC1CCCN1c1cccnn1 (stereo not drawn)	-13.7
Cc1ncsc1C(=O)NCCn1nc2ccccn2c1=O	0.00307
CNC(=O)NC(=O)CN1CCN(c2ccc(C(=O)OC)cc2)CC1C (stereo not drawn)	-1.98
c1cnnc(N2CCCC(NCc3nnc(-c4ccco4)o3)C2)c1 (stereo not drawn)	-0.986
COc1ccc(CN2CCC(O)CC2)c(OC)c1	-9.18
O=c1cccnn1CC1CN(c2ncc(F)cn2)Cc2nccn2C1 (stereo not drawn)	4.65
CN(Cc1ccco1)C(=O)Nc1cccnc1N1CCCC1	-5.3
CN(C)C(=O)N1CCN(C(=O)C(c2ccccc2F)N(C)C)CC1 (stereo not drawn)	-0.665
Cc1nc2cc(O)nn2c(C)c1CCC(=O)N(C)Cc1cscn1	-2.64
CC(C)(C(=O)N1CCC(C(N)=O)C1)c1ccccc1F (stereo not drawn)	4.68
CCCC1COCCN1Cc1ccc(NC(C)=O)cc1 (stereo not drawn)	-145
CC(C)(C)N1CC(C(=O)N2CCN(CCn3cncn3)CC2)CC1=O (stereo not drawn)	-5.14
O=C(NCCN1CCCCCC1=O)c1ccn(-c2ccc(F)cc2)n1	-8.62
CCN(Cc1ccc(Cl)s1)S(=O)(=O)CCOC	12.1
CCC(C(=O)N1CCN(C(=O)N2CCOCC2)CC1)n1cccn1 (stereo not drawn)	2.35
Cn1cc(C2=NOC(C(=O)NC3(c4cccc(F)c4)CCCC3)C2)cn1 (stereo not drawn)	1.53

SMILES	cytotoxicity at 10 µM [%]
O=C([C@H]1CCCO1)N1CCN(CCn2cccn2)c2ncccc2C1	-106
Cc1oc(C)c(C(=O)NCc2cccnc2N(C)C)c1C	-0.292
c1cc(CN2CCOCC3(CCN(CC4CCOCC4)CC3)C2)ccn1	-82.6
Cc1cccc(OC2CCN(c3nccnc3C#N)CC2)n1	1.1
CSCC(C)N(C)S(=O)(=O)c1ccc(Cl)cc1C#N (stereo not drawn)	-41.5
CCn1nc2c(cc1=O)CN(CC(=O)N(C)c1nccs1)CC2	-4.58
CCN1CCN(c2ncc3c(=O)n(Cc4ccco4)ccc3n2)CC1	-15.9
CCOCc1ccc(NC(=O)N2CCOC3(CCC3)C2)cc1	4.29
COC(=O)c1ccc(NC(=O)CN2CCCCC2C2OCCO2)cc1 (stereo not drawn)	42.5
CC(=O)N1C[C@@H]2C(=O)N(C)C3(CCN(C(=O)C(C)C)CC3)[C@@H]2C1	0.434
O=C(Cn1cnc(NC(=O)c2ccccn2)n1)NCc1ccccc1	9.97
O=C(NCc1ccc(Cl)cc1)C1=NOC2(CCNC2)C1 (stereo not drawn)	-4.21
Cc1ccc(CN2CC[C@]3(C[C@H](OCc4ccccn4)CO3)C2)o1	-0.617
CCOc1cccc2c1OCC(C(=O)NS(=O)(=O)c1ccc(Br)s1)=C2	-11.6
Cn1nc(C2CCCN(Cc3cccc(F)c3)C2)c2nccnc21 (stereo not drawn)	-3.96
Cc1ccc(C(=O)N2CCN(CC(C)O)CC2)cc1S(C)(=O)=O (stereo not drawn)	-2.96
O=C(c1ccc[nH]1)N1CCc2onc(COc3cccnc3)c2C1	-62.6
O=C(CCn1ccc(=O)[nH]c1=O)N1CCC(Oc2ncccc2Cl)CC1	1.71
O=C1CCC(=O)c2oc3ccc(Cl)cc3c2N1	7.58
O=C(Nc1nccs1)NC1CCOc2ccccc21 (stereo not drawn)	6.78
CC(C)Oc1cccc(C(O)CNC(=O)Nc2cccs2)c1 (stereo not drawn)	2.19
Cc1ccc(C2CSCCN2CC(=O)N2CCOCC2)cc1 (stereo not drawn)	9.04
O=C1CC(c2ccc3c(c2)OCO3)c2c(n3ccsc3nc2=O)N1 (stereo not drawn)	8.38

SMILES	cytotoxicity at 10 µM [%]
Cn1cnc(S(=O)(=O)NCC2(O)CCc3ccccc32)c1 (stereo not drawn)	11.6
Cc1cnn(CC2CCCN2Cc2nnc(C)o2)c1 (stereo not drawn)	-11.2
CN(Cc1ccco1)C(=O)CN1CCCC1Cn1cncn1 (stereo not drawn)	-24.1
Cc1cc(C)n(CCN2CCC(N(C)Cc3noc(C4CC4)n3)C2)n1 (stereo not drawn)	-2.92
Cc1cnn(C2CN(CC(=O)N(C)Cc3ccc(C)o3)C2)c1	-15.9
CN1CC(c2ccccc2)CC2(CCN(C(=O)c3cccnn3)CC2)C1 (stereo not drawn)	-8.92
CCn1ncnc1C(C)Nc1cc(C)c2ccc(SC)cc2n1 (stereo not drawn)	-0.995
Cc1c[nH]nc1C1CCCCN1C(=O)CNS(C)(=O)=O (stereo not drawn)	-9.19
O=C(O)c1cncc(Cc2ccccc2F)c1	0.812
Cc1noc(C)c1CN1C[C@@H]2CCCO[C@@H]2[C@H](Nc2ccccn2)C1	5.44
c1nc2n(n1)CC(NCc1nc(-c3ccsc3)no1)CC2 (stereo not drawn)	-8.13
CCn1cc(CN2C[C@@H]3CC[C@H]2CN(C(=O)c2cnccn2)C3)cn1	-8.39
CCS(=O)(=O)N1CC[C@H](OC)[C@H]2CN(Cc3ccncc3)C[C@H]21	10.3
Cc1cc(CN2CCN(Cc3cc(C#N)ccc3F)CC2)no1	5.78
Cc1cc(CN2CCN(C(=O)NC(C)c3ccc(C)o3)CC2)on1 (stereo not drawn)	-8.72
COc1ccc(C(=O)NCc2ccco2)nn1	-2.14
Cc1nccc(-c2cccc(NCC(=O)N3CCNC3=O)c2)n1	1.9
CCC(c1ccccc1)N1CCN(C(=O)c2cc(C(N)=O)c[nH]2)CC1 (stereo not drawn)	2.96
Fc1ccc(CC2CCN(Cc3cscn3)CC2)cc1	-7.27
c1cncc(OCc2nnn3c2CN(Cc2ccsc2)CCC3)c1	-4.34
CS(=O)(=O)NCc1nnc2n1CCN(Cc1ccccn1)C2	-75.5
CNC(=O)C1Cc2ccccc2CN1CCCc1ccccc1 (stereo not drawn)	4.23
COCCn1ccc2c(C(=O)Nc3nc4c(s3)CCC4)cccc21	1.82

SMILES	cytotoxicity at 10 µM [%]
COCCC(=O)N1CCC(c2cc3ncc(C)nc3[nH]2)CC1	-8.86
CCn1cc(S(=O)(=O)NC2CCCN(CCCc3ccccc3)C2)cn1 (stereo not drawn)	8.08
CC(C)(C)c1nnc(CN2CCCC(c3cc(C(N)=O)[nH]n3)C2)o1 (stereo not drawn)	-7.89
O=C(CN1CC(n2cccn2)C1)NCCc1ccc(F)cc1	-14.3
COCCN(C)C(=O)c1ccc2onc(-c3coc(C)n3)c2c1	-144
C1CN(Cc2noc(C3CC3)n2)CCN(Cc2nnc(C3CC3)o2)C1	-10.9
CN(C)C(=O)N1C[C@H]2CN(Cc3cccc(F)c3)C(=O)[C@H]2C1	4.61
O=c1oc(-c2ccc(F)cc2)nn1CCS(=O)(=O)c1ccccc1	-0.924
O=C(C1SCCc2sccc21)N1CCN(C2CC2)C(=O)C1 (stereo not drawn)	3.24
Cc1nn(C)c2c(N3CCN(C(=O)C4CC4)CC3)ncnc12	9.02
COc1ccc(C2CC(=O)Oc3cc(C)[nH]c(=O)c32)c(OC)c1 (stereo not drawn)	-3.4
c1csc(N2CCCN(c3nccn4cnnc34)CC2)n1	-5.05
O=C(c1cc2ccccc2[nH]1)N1CCC(Nc2cccnn2)CC1	-16.9
O=C(O)c1cccnc1CN1CCCCC1CCc1cccc(O)c1 (stereo not drawn)	-1.84
Cc1nc(C2CCCN(C(=O)c3cnn(C4CCCCC4)c3)C2)no1 (stereo not drawn)	-6.37
CC(C)C1CN(S(=O)(=O)c2cccc(C#N)c2)CCS1 (stereo not drawn)	1.06
CCOC(=O)NC(CNC(=O)c1cccnc1SC)CC(C)C (stereo not drawn)	6.68
CC1(NC(=O)CC2CCc3ccccc32)CCOCC1 (stereo not drawn)	0.995
Cc1cc(N(C)CC2COc3ccccc3O2)nc(C)n1 (stereo not drawn)	38.7
COc1ccc(-c2cccc3c2OC(CN)C3)cc1F (stereo not drawn)	-51.4
CCN(CC1CN(Cc2ncc(C)o2)CCO1)c1cccnn1 (stereo not drawn)	-0.343
CC(C)OCc1nn(C)c2c1CCN(Cc1ccco1)C2	-115
Cc1nc(C)n(C2CCCN(C(=O)COCc3ccccc3)C2)n1 (stereo not drawn)	-11

SMILES	cytotoxicity at 10 µM [%]
O=C(O)CCc1ccc(S(=O)(=O)Nc2cnn(CC3CC3)c2)cc1	-8.35
CC(C)c1ccc(OCCNC(=O)CN2CCN(C)CC2C)cc1 (stereo not drawn)	-13.2
Cc1nc(C(=O)NCCS(=O)(=O)N2CCCC2)cs1	13.4
c1ccc2oc(CCCN3CCOC(Cn4cncn4)C3)nc2c1 (stereo not drawn)	1.52
Cc1cc(C(=O)NCc2cccnc2N(C)C)c(C)o1	-9.51
c1cncc(-c2nnn3c2COCC(CNC2CCOCC2)C3)c1 (stereo not drawn)	-77
CC(=O)NCC1CCN(C(=O)c2ccc(Sc3ccccn3)cc2)CC1	9.15
Cc1cc(N2CCC(O)(CN(C)C(=O)CCN)C2)c2cnccc2n1 (stereo not drawn)	-2.06
COc1ccccc1OCCc1nnc(NC(=O)C2CC23CCC3)s1 (stereo not drawn)	1.26
CC(C)(C)n1ncc2c1NC(=O)CC2c1cccs1 (stereo not drawn)	3.48
O=C(c1cnco1)N1CCC(Cc2cnc3ccccc3c2)CC1	5.08
CN(C)c1ccc(C(O)CNS(=O)(=O)C2CC2)cc1 (stereo not drawn)	-4.99
Cc1ccc(C(=O)CCC(=O)N2CCC(c3nncn3C)CC2)cc1	-9.86
CCCc1nnsc1C(=O)N1CCN(CC(O)c2ccco2)CC1 (stereo not drawn)	-7.86
CSc1nc2ccsc2c(=O)n1CC(=O)NC1CCCCC1	4.45
CCn1nccc1CNC(=O)C1CCC1	-2.17
Cc1ccc(O)c(CNC2CCCN(Cc3noc(C4CC4)n3)C2)n1 (stereo not drawn)	-5.59
CCn1ncc(CN2CCC(c3ncc(Cl)cc3S(C)(=O)=O)CC2)c1C	3.5
COC[C@H]1CN(CC2CC2)C(=O)[C@@H]2CCN(Cc3ccoc3)CC[C@H]12	-2.05
Cc1ccc(-n2nnc(C(=O)NS(C)(=O)=O)c2C2CC2)cc1	-13.9
Cn1cnnc1C1CCN(c2cncc(-n3cccn3)n2)CC1	-8.37
